Source: PubChem
Most compounds without a hit are left out; they make up all but 4.9% or so of the library.
STAT1 activator – STAT1 signaling activators, primary screen, cell-based, HTS, luciferase reporter; actives 2.6% (n = 200,000); activation (% of control), % at 5.5 µM; NIH 3T3 STAT1-luciferase reporter, IFN-gamma, luminescence; 100% = IFN-gamma alone, no compound;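 active means activation above the screen-wide mean activation plus 3 SD, cut at about 130% in these data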;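 further: raw ratio to IFN-gamma control signal so 100% means no change and 0% no light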
STAT1 inh – STAT1 signaling inhibitors, primary screen, cell-based, HTS, luciferase reporter; NIH 3T3 STAT1-luciferase reporter, IFN-gamma, luminescence; inhibition, % at 5.5 µM; actives 0.35% (n = 200,000); AID 920, 2007;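 active means inhibition above a set limit, the mean inhibition across all tested compounds plus 3 SD, cut at about 34% in these data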;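 further: 0% = IFN-gamma with DMSO and 100% = IFN-gamma with 300 µM nifuroxazide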
NF-kB expr up – activators of NF-kB expression in neurons, primary screen, cell-based, HTS | human neuronal cells, NF-kB reporter expression; hits give high values | AID 1239, 2008 | actives 1.6% (n = 190,000) | fold change at 12.5 µM; in the data active means fold change above about 3.3
STAT3 act – IL-6 driven STAT3 reporter potentiators, primary screen, U3A cells, luciferase, luminescence, MLSCN library; IL-6 STAT3-luciferase reporter; 100% = signal with IL-6 EC80 alone; activation (% of control), % at 5.6 µM; actives 0.91% (n = 190,000); AID 871, 2007;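 active means activation above the screen-wide mean of compound activation plus 3 SD, cut at about 130% in these data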;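 further: 0% = background luminescence of wells with medium and substrate only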
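Material: human U3A cells carrying STAT3-luciferase construct. Measured by: reporter luminescence signal. Timing: compound 1 h, then IL-6 6 h at 37 °C.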
APP 5'UTR act – activators of APP 5'UTR luciferase reporter, primary screen, SH-SY5Y cells; SH-SY5Y APP 5'UTR luciferase reporter, luminescence; zero percent = DMSO vehicle wells; activation, % at 2 µM; actives 1% (n = 190,000);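 active means activation above a set limit, based on mean plus 3 SD of controls, cut at about 140% in these data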
STAT3 blocker – IL-6 driven STAT3 reporter inhibitors, primary screen, U3A cells, luciferase, luminescence, MLSCN library | IL-6 STAT3-luciferase reporter; host cell line lacks STAT1 | actives 0.89% (n = 190,000) | inhibition, % at 5.5 µM;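 active means inhibition above the mean inhibition across all screened compounds plus 3 SD, cut at about 44% in these data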;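 further: 0% = DMSO only wells and 100% = 100 µM nifuroxazide control wells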
An asterisk follows results filed as active.

SMILES	STAT1 activator	STAT1 inh	NF-kB expr up	STAT3 act	APP 5'UTR act	STAT3 blocker
Cc1cc(/C=C2/SC(=S)N(c3ccc([N+](=O)[O-])cc3)C2=O)c(C)n1-c1cccnc1	96.0	4.4	0.43	101.9	-12.6	1.6
CC(NC(=O)CSc1nnc(-c2cccnc2)n1N)c1ccccc1 (configuration not stated)	95.4	5.2	1.11	87.2	2.0	22.7
CCCCCCCC[n+]1cccc2c3ccccc3ccc21	63.8	37.9*	1.98	28.5	-19.6	87.4*
Cc1nc2ccccc2c2oc(C(=O)NCc3ccccn3)cc12	91.1	8.0	0.39	86.8	-5.8	20.0
CC(=O)Nc1ccc2nc(C3CC3)n(Cc3ccc(Cl)cc3)c(=O)c2c1	146.5*	-52.0	2.24	109.4	106.3	-9.5
Cc1cccc(-c2nsc(SCC(=O)NCC3CCCO3)n2)c1 (configuration not stated)	103.7	-2.2	1.4	109.3	-10.2	-5.7
CC1CCC(NC(=O)c2ccc3nc[nH]c3c2)CC1 (configuration not stated)	128.6*	-31.3	2.04	109.7	50.4	-7.0
Cc1sc(NC(=O)c2ccco2)c(C(c2cccnc2)N2CCN(CCO)CC2)c1C (configuration not stated)	105.7	-8.1	0.85	95.7	4.3	14.8
CCOc1ccc(N2C(=O)CN(O)C=C3N=c4ccccc4=C32)cc1	102.4	-5.0	0.89	98.8	5.4	6.9
CCc1nnc(NC(=O)Cc2cc(OC)c(OC)c(OC)c2)s1	95.8	3.1	1.23	104.5	-7.4	-4.1
COc1ccc(/C(N)=N/OC(=O)c2ccc3c(c2)OCO3)cc1OC	116.5	-18.5	2.06	110.0	44.3	-7.4
CCCCN1C(=O)C(=O)N(c2ccccc2)C1=S	135.3*	-40.2	3.37*	101.0	87.4	1.6
O=C(/C=C/c1ccccc1)Nc1ccc2c(c1)OCCO2	59.9	41.9*	3.45*	34.5	151.8*	78.7*
COc1ccc(-c2cc3c(nn2)-c2ccccc2C3=O)cc1	42.0	62.1*	1.55	25.3	45.2	91.8*
COc1cc(CNc2ccc(C)c(C)c2)cc(OC)c1OC	99.5	1.1	1.01	103.5	8.8	2.4
Cc1cccc(NC(=O)CSc2nnc(-c3ccccc3C)o2)c1	105.2	-5.7	4.67*	79.7	150.8*	27.2
CCCCC(=O)Nc1nc2ccc(C(=O)OC)cc2s1	129.0*	-30.9	2.54	96.5	78.9	8.7
O=C(NCCc1ccc(Cl)cc1)c1n[nH]c2ccccc12	115.6	-18.4	1.2	88.6	16.6	20.6
CCOC(=O)C1=C(C)NC(C)=C(C(=O)OCC)C1c1ccc(O)cc1	90.3	10.6	1.46	100.4	6.1	3.9
Oc1ccc(-c2csc(Nc3ncccn3)n2)cc1	146.0*	-49.5	9.11*	83.3	173.1*	23.9
Cc1ccc(N2Cc3ccccc3C2=S)cc1	136.1*	-39.5	6.75*	82.7	200.8*	22.9
Clc1ccc(-c2nnc(CCc3ccccc3)o2)c(Cl)c1	136.9*	-41.4	2.54	103.1	62.3	1.1
COc1ccc(/C=N/NC(=O)Nc2nonc2N)cc1	130.5*	-29.5	1.27	120.0	6.2	-21.6
c1ccc(-n2ncc3c2ncn2nc(-c4ccco4)nc32)cc1	137.0*	-40.5	2	86.2	93.4	20.4
NC(=O)C(c1ccc(Cl)cc1Cl)c1ncc(C(F)(F)F)cc1Cl (configuration not stated)	96.4	4.0	1.17	102.6	12.4	2.6
O=c1c(N=Nc2ccc(O)cc2)c(-c2ccccc2)[nH]n1-c1ccc([N+](=O)[O-])cc1	98.3	1.4	0.92	81.8	-20.1	25.6
C(=N\Nc1nc(-c2ccccc2)cs1)/c1ccco1	146.9*	-51.4	5.24*	95.1	156.2*	4.4
